Results on 24 compounds are retold here after ChEMBL document CHEMBL2057185, “Analogs of N'-hydroxy-N-(4H,5H-naphtho[1,2-d]thiazol-2-yl)methanimidamide inhibit Mycobacterium tuberculosis methionine aminopeptidases” (Bioorg Med Chem, 2012).

A short description of series [1]: Inhibition of Mycobacterium tuberculosis C-terminal His6-tagged MetAP1A using methionylprolyl-p-nitroanilide as substrate incubated for 20 mins prior to substrate addition measured for 20 mins by spectrophotometry in presence of Co2+. Put shortly: (§1)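 Coupled colorimetric assay in 40 mM HEPES pH 7.5, 100 mM NaCl, 10 µM CoCl₂ or MnCl₂. Enzyme was 200 nM MetAP1a or 100 nM MetAP1c, with 1.5 U/mL Bacillus coagulans proline aminopeptidase as coupling enzyme. Eleven inhibitor levels (0.049–50 µM) were preincubated 20 min at room temperature. Met-Pro-pNA was added to 600 µM final, and A405 was followed 20 min against DMSO wells. IC50 came from nonlinear regression, averaging ≥3 independent triplicate experiments ± SD.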

The nature of series [2]: Inhibition of Mycobacterium tuberculosis C-terminal His6-tagged MetAP1A using methionylprolyl-p-nitroanilide as substrate incubated for 20 mins prior to substrate addition measured for 20 mins by spectrophotometry in presence of Mn2+. Put shortly: as §1
The nature of series [3]: Inhibition of Mycobacterium tuberculosis N-terminal His6-tagged MetAP1C using methionylprolyl-p-nitroanilide as substrate incubated for 20 mins prior to substrate addition measured for 20 mins by spectrophotometry in presence of Co2+. A digest of the protocol:
as §1

Series [4] is described as follows: Inhibition of Mycobacterium tuberculosis N-terminal His6-tagged MetAP1C using methionylprolyl-p-nitroanilide as substrate incubated for 20 mins prior to substrate addition measured for 20 mins by spectrophotometry in presence of Mn2+. A digest of the protocol:
as §1

For series [5], the system named is Mycobacterium tuberculosis. As to the kind of experiment: Antimycobacterial activity against Mycobacterium tuberculosis H37Rv after 2 weeks. The series is classed as functional. The note with it: 336 h. A digest of the protocol:
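Each well received log-phase M. tuberculosis H37Rv diluted to ≈10⁶ CFU/mL in 7H9. An uninoculated sterile control was included. Plates were sealed and incubated 37 °C for two weeks.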

Series [6] can be described thus: Co2+ chelation activity of the compound at 10 uM. The series is classed as functional. Put shortly: (§2)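 UV-vis spectra were recorded for compounds at 10 µM in MetAP assay buffer, with and without 10 µM cobalt or manganese chloride.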
Series [7] in a line: Mn2+ chelation activity of the compound at 10 uM. The series is classed as functional. Put shortly: as §2
Series [8] is described as follows: Chemical stability of the compound in Middlebrook 7H9 broth at 200 ug/mL after 10 days by HPLC analysis. The series is classed as physicochemical. The note with it: 240 h.
Series [9] in a line: Inhibition of Mycobacterium tuberculosis MetAP1A expressed in Escherichia coli using Met-AMC as substrate in presence of Mn2+.
The nature of series [10]: Inhibition of Mycobacterium tuberculosis MetAP1C expressed in Escherichia coli using Met-AMC as substrate in presence of Mn2+.
Series [11] relates to Mycobacterium tuberculosis. As to the kind of experiment: Antimycobacterial activity against Mycobacterium tuberculosis H37Rv ATCC 27294 after 7 days by microplate alamar blue assay. The series is classed as functional. The note with it: H37Rv ATCC 27294, 168 h.

SMILES strings stand for the structures. Converted amounts (≈) assume the structure as drawn. The source made the active and inactive calls. The calls are words filed in the database; no cut-off is given here.

`COc1ccc2c(c1)CCc1sc(N)nc1-2`: the IC50 in series [1], in [2], in series [3] and in series [4] was over 50 µM in each case.

For `COc1ccc(-c2csc(N/C=N\O)n2)cc1OC`, the IC50 in [1] was over 20 µM; in series [2], over 20 µM; in series [3] it was 6.6 µM; in series [4], 7 µM. In addition, the MIC in [5] came to 200 µg/mL (≈ 716 µM).

Turning to `COc1ccc2c(c1)Cc1sc(N/C=N\O)nc1-2`, the IC50 in series [1], in series [2], in series [3] and in series [4] was over 50 µM in each case. For the same compound, in series [5], the MIC was 100 µg/mL (≈ 383 µM).

Regarding `O/N=C\Nc1nc2c(s1)CCOc1cc3c(cc1-2)OCO3`, the IC50 turned out to be 1.26 µM in series [1], 24.5 µM in [2], 0.38 µM in series [3] and 3.13 µM in [4]. For the same compound, the outcome in series [6] and in series [7] was Active. Further, the MIC in series [5] is over 200 µg/mL. In [8], the Stability entry is reported as “Stable”.

On to `COc1ccc2c(c1)OC(c1ccccc1)c1sc(N/C=N\O)nc1-2` (configuration not stated), for which the IC50 in [1] was 6.7 µM; in series [2], 9.7 µM; in series [3], over 50 µM; in series [4], over 50 µM. Moreover, the MIC in series [5] was over 200 µg/mL.

Regarding `CCCCCCCCC(=O)Nc1nc2c(s1)CCc1cc(OC)ccc1-2`, the IC50 in series [1], in [2], in series [3] and in series [4] was over 50 µM each time.

As to `COc1ccc2c(c1)CCc1sc(/N=C/c3ccco3)nc1-2`, the IC50 in [1], in [2], in [3] and in series [4] was over 50 µM throughout.

For `O/N=C\Nc1nc2c(s1)CCc1ccccc1-2`, the IC50 in series [1] is 11.5 µM; in [2], over 50 µM; in [3], 1.05 µM; in series [4], over 50 µM. This compound showed an MIC in series [5] of 100 µg/mL (≈ 408 µM). In addition, in series [8], the Stability result is reported as “Stable”.

For `COc1cccc2c1CCc1sc(N/C=N\O)nc1-2`, the IC50 in series [1] was 11.3 µM; in [2] it was 11.7 µM; in series [3], 1.89 µM; in series [4], 10.3 µM. The same compound came in with an MIC in [5] of over 200 µg/mL.

On to `COc1cc2c(cc1OC)-c1nc(N/C=N\O)sc1CC2`, for which the IC50 was 14.6 µM in [1], 14.6 µM in series [2], 3.77 µM in series [3] and over 50 µM in series [4]. The MIC in [5] was over 200 µg/mL.

In the case of `COc1ccc2c(c1)OCc1sc(N/C=N\O)nc1-2`, the concentration for half-maximal inhibition (IC50) in series [1] is 4.9 µM; in [2], 4.7 µM; in series [3] it was over 50 µM; in [4], over 50 µM. Also, the outcome in series [6] and in [7] was Active. The MIC in [5] was over 200 µg/mL.

Turning to `COc1ccc2c(c1)CCc1sc(NC(C)=O)nc1-2`, the IC50 in [1], in series [2], in series [3] and in [4] was over 50 µM in each case.

Turning to `COc1ccc2c(c1)CCc1sc(/N=C/c3ccccc3O)nc1-2`, the IC50 in [1], in series [2], in [3] and in series [4] was over 50 µM in each case.

As for `O=C1C(Br)=C(Br)C(=O)c2ccccc21` [2,3-Dibromo-1,4-naphthoquinone], the IC50 in series [1] is 1.14 µM; in [3], 0.71 µM. In [5], this compound registered an MIC of 25 µg/mL (≈ 79.1 µM).

In the case of `CCCCCCCCC(=O)Nc1nc2c(s1)CCc1ccccc1-2`, the IC50 in [1], in [2], in series [3] and in series [4] was over 50 µM each time.

As for `CO[C@@H](C(=O)NCCOc1c(C)cc(C)cc1C)[C@H](O)[C@@H](O)[C@H](O)/C=C/C(C)(C)C`, the IC50 was 6.9 µM in series [9] and 540 nM in series [10]. In addition, the MIC in [11] was 18.5 µg/mL (≈ 43.7 µM).

For the compound `COc1ccc2c(c1)CCc1sc(NC(=O)[C@H](C)O)nc1-2`, the IC50 in series [1], in series [2], in series [3] and in series [4] was over 50 µM throughout.

Turning to `O/N=C\Nc1nc2c(s1)CCCc1cc3c(cc1-2)OCO3`, the IC50 was 15.4 µM in series [1], over 50 µM in series [2], 1.4 µM in series [3] and 14.5 µM in series [4]. The compound further gave a minimum inhibitory concentration (MIC) in [5] of over 200 µg/mL.

Consider `O/N=C\Nc1nc2c(s1)COc1cc3c(cc1-2)OCO3`, for which the IC50 in series [1] was 1.43 µM; in [2] it was over 10 µM; in series [3], 0.73 µM; in [4], 4.4 µM. For the same compound, the result in [6] and in series [7] was Active. This compound returned a minimum inhibitory concentration (MIC) in [5] of 100 µg/mL (≈ 343 µM).

For `O/N=C\Nc1nc2c(s1)CCc1cc3c(cc1-2)OCO3`, the IC50 in series [1] was 15.4 µM; in [2], over 20 µM; in series [3] it was over 20 µM; in series [4], 12.5 µM. The compound also came in with an MIC in [5] of over 200 µg/mL.

`CN(C)/C=N/c1nc2c(s1)CCc1ccccc1-2`: the IC50 in [1] was 28.9 µM; in series [2], 27.7 µM; in series [3], 36.3 µM; in series [4], over 50 µM.

Turning to `Nc1nc2c(s1)CCc1ccccc1-2`, the IC50 in series [1], in [2], in series [3] and in series [4] was over 50 µM throughout.

In the case of `COc1ccc2c(c1)CCc1sc(N/C=N\O)nc1-2`, the IC50 was 5.35 µM in series [1], over 50 µM in [2], 1.33 µM in [3] and over 50 µM in [4]. Further, the MIC in [5] was over 200 µg/mL. Besides, in series [8], the Stability entry was “Stable”.

Consider `COc1ccc2c(c1)-c1nc(NC=NO)sc1CC2`, for which the IC50 was 1.9 µM in [1], over 50 µM in [2], 0.64 µM in series [3] and 2.33 µM in [4]. The same compound registered an MIC in [5] of 200 µg/mL (≈ 726 µM). For the same compound, the Stability result in [8] is recorded as “Stable”.

As a reminder, the IC50 is the concentration needed to halve the response being measured. For orientation: MIC means the least concentration at which growth counts as inhibited. Lower therefore signals greater potency.
